Results from paper PMC9918595 (Molecular imaging and biology, 2022).
Several values for one entry are separate records, joined by “and”; a condition that tells them apart may be missing. Identical values can stand only once. Entries after “also recorded” stand apart in the source; their conditions may differ. Like-named read-outs stand apart in the source and are kept apart here.

Key:
[1] = tested on: human TRPC5; settings: whole-cell manual patched clamp assay; cited from earlier work
[2] = tested on: wide range of molecular targets including ion channels (TRPV, TRPM), receptors (dopamine D1 and D2, NMDA, TNF-α) and enzymes (acetylcholinesterase, tyrosine …); settings: patch clamp assay; cited from earlier work
[3] = in vivo studies; cited from earlier work
[4] = tested on: human TRPC5; settings: calcium flux assay; cited from earlier work
[5] = biological target: T1, TRPC5 (Rattus norvegicus, UniProt Q8VD38); test: In vitro autoradiography study of the rat brain; assay type: binding, Sprague Dawley rats
T1 sequence (Q8VD38 1-974): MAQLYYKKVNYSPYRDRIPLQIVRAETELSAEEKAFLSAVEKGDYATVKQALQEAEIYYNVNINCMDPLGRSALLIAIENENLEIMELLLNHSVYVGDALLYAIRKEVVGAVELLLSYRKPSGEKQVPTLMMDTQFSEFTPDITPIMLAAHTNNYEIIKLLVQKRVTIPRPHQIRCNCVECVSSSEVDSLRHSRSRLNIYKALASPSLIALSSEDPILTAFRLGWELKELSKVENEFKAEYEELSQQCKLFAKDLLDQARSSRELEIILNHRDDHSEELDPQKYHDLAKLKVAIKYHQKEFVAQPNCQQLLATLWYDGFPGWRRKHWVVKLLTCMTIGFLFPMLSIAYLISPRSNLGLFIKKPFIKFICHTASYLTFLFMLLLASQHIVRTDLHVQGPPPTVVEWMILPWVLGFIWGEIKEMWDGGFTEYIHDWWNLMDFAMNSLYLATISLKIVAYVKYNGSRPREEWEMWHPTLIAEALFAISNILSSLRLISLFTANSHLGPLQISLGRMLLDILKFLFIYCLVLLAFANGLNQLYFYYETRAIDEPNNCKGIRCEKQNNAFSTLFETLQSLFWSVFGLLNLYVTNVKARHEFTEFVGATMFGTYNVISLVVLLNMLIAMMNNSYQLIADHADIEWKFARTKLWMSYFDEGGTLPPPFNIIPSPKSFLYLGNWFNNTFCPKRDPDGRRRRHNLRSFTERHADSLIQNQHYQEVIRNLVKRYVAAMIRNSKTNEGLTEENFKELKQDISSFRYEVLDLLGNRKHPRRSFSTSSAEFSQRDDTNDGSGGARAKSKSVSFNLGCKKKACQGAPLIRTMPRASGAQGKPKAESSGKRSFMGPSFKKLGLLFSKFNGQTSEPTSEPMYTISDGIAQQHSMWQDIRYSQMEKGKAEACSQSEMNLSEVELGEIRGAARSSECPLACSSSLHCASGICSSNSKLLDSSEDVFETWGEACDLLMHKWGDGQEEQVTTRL

[6] = biological target: T2, TRPC5 (Mus musculus, UniProt Q9QX29); assay type: in vivo, 129S1/SvImJ mice; settings: 129S1/SvImJ wild-type mice
T2 sequence (Q9QX29 1-975): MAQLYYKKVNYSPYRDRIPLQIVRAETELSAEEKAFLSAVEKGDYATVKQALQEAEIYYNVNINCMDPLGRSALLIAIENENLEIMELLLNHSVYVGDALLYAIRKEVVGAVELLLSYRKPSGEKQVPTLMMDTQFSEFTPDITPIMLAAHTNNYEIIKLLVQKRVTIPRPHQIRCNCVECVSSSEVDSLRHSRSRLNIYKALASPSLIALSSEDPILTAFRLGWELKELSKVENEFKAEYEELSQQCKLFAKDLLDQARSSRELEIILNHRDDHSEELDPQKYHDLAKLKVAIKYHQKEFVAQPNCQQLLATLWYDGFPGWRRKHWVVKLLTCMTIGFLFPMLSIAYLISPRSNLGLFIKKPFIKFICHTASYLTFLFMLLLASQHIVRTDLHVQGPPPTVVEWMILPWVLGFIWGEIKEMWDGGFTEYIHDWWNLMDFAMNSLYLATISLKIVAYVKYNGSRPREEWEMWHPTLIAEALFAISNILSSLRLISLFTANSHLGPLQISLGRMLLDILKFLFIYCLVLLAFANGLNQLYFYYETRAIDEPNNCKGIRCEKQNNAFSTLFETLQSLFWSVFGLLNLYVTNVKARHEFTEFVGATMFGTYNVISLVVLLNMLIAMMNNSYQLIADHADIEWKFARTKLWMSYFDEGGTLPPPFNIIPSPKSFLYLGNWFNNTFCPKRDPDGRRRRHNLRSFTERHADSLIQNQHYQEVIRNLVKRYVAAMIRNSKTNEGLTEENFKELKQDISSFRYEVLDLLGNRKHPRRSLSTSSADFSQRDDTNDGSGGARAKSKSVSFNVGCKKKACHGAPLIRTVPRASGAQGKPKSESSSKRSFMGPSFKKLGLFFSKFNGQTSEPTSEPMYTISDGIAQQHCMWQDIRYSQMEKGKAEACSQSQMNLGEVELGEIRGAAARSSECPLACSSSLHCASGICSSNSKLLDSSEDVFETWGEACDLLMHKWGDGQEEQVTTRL

[7] = tested on: TRPC5; assay type: in vivo, 129S1/SvImJ mice; settings: 129S1/SvImJ TRPC5 knockout mice
[8] = LogD7.4 measurement, shake flask method; assay type: physicochemical; settings: n-octanol / PBS pH 7.4, n = 3
[9] = tested on: TRPC5; test: MicroPET brain study of the nonhuman primate; assay type: in vivo, cynomolgus macaques
Procedure, shortened: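 Adult male cynomolgus macaques (9–10 kg), two tracer scans in each of two animals; fasted 12 h, ketamine (10–20 mg kg−1) plus glycopyrrolate ([…]) i.m., intubated, 0.8–2.0% isoflurane/oxygen. Venous catheter; 10 min positioning and 45 min attenuation transmission scans. IV bolus ~0.35 GBq (injected mass ~4.2 μg); 0–120 min dynamic scan (3×1, 4×2, 3×3, 20×5 min frames).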

[10] = Ex vivo biodistribution study; assay type: in vivo, Sprague Dawley rats; settings: for Tracer uptake, Blood / Tracer uptake, Brain / Tracer uptake, Fat / Tracer uptake, Heart / Tracer uptake, Kidney / Tracer uptake, Lung / Tracer uptake, Muscle / Tracer uptake, Pancreas / Tracer uptake, Small intestine / Tracer uptake, Spleen / Tracer uptake, Thymus / Tracer uptake, Liver: iv, n = 4
[11] = Solubility of the radiotracer in dose formulation; assay type: physicochemical

Cn1c(=O)n(CCCO)c(=O)c2c1nc(Oc1cccc(Cl)c1)n2Cc1ccc(Cl)cc1 [HC070]
IC50 [1]: 0.52 nM | selectivity over a wide range of molecular targets [2]: at least 400 fold | anxiolytic and antidepressant function [3]: carries anxiolytic and antidepressant function | oral bioavailability [3]: orally bioavailable | IC50 [4]: 9.3 nM

Cn1c(=O)n(CCCO)c(=O)c2c1nc(Oc1cccc(OC(F)(F)F)c1)n2Cc1ccc(Cl)cc1 [HC608]
blocking of [^11C]HC070 binding in rat brain sections ([5]; cold blocker at 1 μM): significantly reduced binding; also recorded: able to reduce the radioactivity signal in the tissue slides very well; also recorded: significantly blocked

[11CH3]n1c(=O)n(CCCO)c(=O)c2c1nc(Oc1cccc(Cl)c1)n2Cc1ccc(Cl)cc1 [[^11C]HC070]
time of peak brain uptake [6]: ~ 1.0 min | peak brain uptake (SUV) ([6]; iv, 0-60 min dynamic PET, n = 3): 1.13 and ~ 1.13 and 1.13 ± 0.08 | time of peak brain uptake [7]: ≤ 2 min | logD7.4 [8]: 1.08 ± 0.04 | regional brain uptake, prefrontal cortex (SUV) ([9]; macaque, highest regional radioactivity): 2.88 | fold higher brain uptake compared with [^11C]HC608 ([9]; macaque, initial time (5 min), average): 2.4 fold | time of maximum brain uptake post-injection ([9]; male cynomolgus macaque): 3 to 5 min | maximum total brain uptake (SUV) ([9]; male cynomolgus macaque, iv, 0-120 min dynamic PET): ~ 2.2 and 2.2 | regional accumulation in rat brain sections ([5]; 1.11 MBq/slide, room temperature, 30 min): highest accumulation in the TRPC5-enriched colliculus, striatum, cortex, and thalamus regions | binding specificity in rat brain sections ([5]; autoradiography with HC608 block): specifically binds TRPC5 sites in rat brain sections | brain uptake ratio from 5 min to 60 min ([10]; SD rats, 5 min/60 min): 4.5 | Tracer uptake, Blood ([10]; SD rats, 5 min post injection): 0.13±0.02 %I.D./gram | Tracer uptake, Brain ([10]; SD rats, 5 min post injection): 0.47±0.10 %I.D./gram | Tracer uptake, Fat ([10]; SD rats, 5 min post injection): 0.07±0.02 %I.D./gram | Tracer uptake, Heart ([10]; SD rats, 5 min post injection): 0.94±0.12 %I.D./gram | Tracer uptake, Kidney ([10]; SD rats, 5 min post injection): 1.28±0.28 %I.D./gram | Tracer uptake, Lung ([10]; SD rats, 5 min post injection): 0.72±0.07 %I.D./gram | Tracer uptake, Muscle ([10]; SD rats, 5 min post injection): 0.12±0.01 %I.D./gram | Tracer uptake, Pancreas ([10]; SD rats, 5 min post injection): 1.33±0.30 %I.D./gram | Tracer uptake, Small intestine ([10]; SD rats, 5 min post injection): 1.16±0.11 %I.D./gram | Tracer uptake, Spleen ([10]; SD rats, 5 min post injection): 0.73±0.17 %I.D./gram | Tracer uptake, Thymus ([10]; SD rats, 5 min post injection): 0.47±0.08 %I.D./gram | Tracer uptake, Blood ([10]; SD rats, 30 min post injection): 0.12±0.02 %I.D./gram | Tracer uptake, Brain ([10]; SD rats, 30 min post injection): 0.18±0.01 %I.D./gram | Tracer uptake, Fat ([10]; SD rats, 30 min post injection): 0.31±0.09 %I.D./gram | Tracer uptake, Heart ([10]; SD rats, 30 min post injection): 0.33±0.03 %I.D./gram | Tracer uptake, Kidney ([10]; SD rats, 30 min post injection): 0.46±0.03 %I.D./gram | Tracer uptake, Liver ([10]; SD rats, 30 min post injection): 1.70±0.18 %I.D./gram | Tracer uptake, Lung ([10]; SD rats, 30 min post injection): 0.41±0.07 %I.D./gram | Tracer uptake, Muscle ([10]; SD rats, 30 min post injection): 0.17±0.02 %I.D./gram | Tracer uptake, Pancreas ([10]; SD rats, 30 min post injection): 0.47±0.01 %I.D./gram | Tracer uptake, Small intestine ([10]; SD rats, 30 min post injection): 3.01±0.23 %I.D./gram | Tracer uptake, Spleen ([10]; SD rats, 30 min post injection): 0.20±0.02 %I.D./gram | Tracer uptake, Thymus ([10]; SD rats, 30 min post injection): 0.24±0.02 %I.D./gram | Tracer uptake, Blood ([10]; SD rats, 60 min post injection): 0.12±0.01 %I.D./gram | Tracer uptake, Brain ([10]; SD rats, 60 min post injection): 0.09±0.02 %I.D./gram | Tracer uptake, Fat ([10]; SD rats, 60 min post injection): 0.35±0.12 %I.D./gram | Tracer uptake, Heart ([10]; SD rats, 60 min post injection): 0.20±0.03 %I.D./gram | Tracer uptake, Kidney ([10]; SD rats, 60 min post injection): 0.33±0.05 %I.D./gram | Tracer uptake, Liver ([10]; SD rats, 60 min post injection): 1.88±0.13 %I.D./gram | Tracer uptake, Lung ([10]; SD rats, 60 min post injection): 0.23±0.07 %I.D./gram | Tracer uptake, Muscle ([10]; SD rats, 60 min post injection): 0.13±0.02 %I.D./gram | Tracer uptake, Pancreas ([10]; SD rats, 60 min post injection): 0.33±0.06 %I.D./gram | Tracer uptake, Small intestine ([10]; SD rats, 60 min post injection): 3.01±1.71 %I.D./gram | Tracer uptake, Spleen ([10]; SD rats, 60 min post injection): 0.13±0.01 %I.D./gram | Tracer uptake, Thymus ([10]; SD rats, 60 min post injection): 0.13±0.03 %I.D./gram | clearance from plasma ([10]; rats, ex vivo distribution): cleared from plasma primarily through hepatobiliary metabolism | solubility ([11]; dose formulation, ethanol/saline): good solubility; also recorded: improved solubility in ethanol/saline medium | residue retaining inside surface of a glass vial or a syringe ([11]; dose solution without Kolliphor HS15): little percentage of retaining was detected
